Measurements reported in ChEMBL document CHEMBL1125249, “Structure-affinity relationships of 12-sulfonyl derivatives of 5,8,8a,9,10,11,12,12a,13,13a-decahydro-6H-isoquino[2,1-g][1 ,6] naphthyridines at alpha-adrenoceptors” (J Med Chem, 1991).

Experiments:
Cavia porcellus = species on record: Cavia porcellus; assay: In vitro reversal of inhibitory effect of UK - 14304 on the contractile response of guinea pig ileum to field stimulation.; assay type: functional, organism-based; conditions: read-out: pA2 (converted)
Procedure, shortened: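 Ileum from female Dunkin-Hartley guinea pigs (250-300 g) held in Tyrode solution at 37 °C, gassed with O2, under 1 g tension. Field stimulation at 0.1 Hz (1-ms pulses, supramaximal voltage), with isometric contractions recorded. Cumulative UK-14304 curves were run, the second taken as control. Antagonist was then applied for 40 min before repeat agonist curves.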

[1] = biological target: T1, Adrenergic receptor alpha-2 (Rattus norvegicus) (UniProt P22086+P19328+P22909)
[2] = biological target: T2, Adrenergic receptor alpha-2 (Rattus norvegicus, UniProt P22086+P19328+P22909); assay: Binding affinity to alpha-2 adrenergic receptor determined by measurement of [3H]yohimbine displacement from rat cortical membrane
T2 sequence (P22086 whole entry): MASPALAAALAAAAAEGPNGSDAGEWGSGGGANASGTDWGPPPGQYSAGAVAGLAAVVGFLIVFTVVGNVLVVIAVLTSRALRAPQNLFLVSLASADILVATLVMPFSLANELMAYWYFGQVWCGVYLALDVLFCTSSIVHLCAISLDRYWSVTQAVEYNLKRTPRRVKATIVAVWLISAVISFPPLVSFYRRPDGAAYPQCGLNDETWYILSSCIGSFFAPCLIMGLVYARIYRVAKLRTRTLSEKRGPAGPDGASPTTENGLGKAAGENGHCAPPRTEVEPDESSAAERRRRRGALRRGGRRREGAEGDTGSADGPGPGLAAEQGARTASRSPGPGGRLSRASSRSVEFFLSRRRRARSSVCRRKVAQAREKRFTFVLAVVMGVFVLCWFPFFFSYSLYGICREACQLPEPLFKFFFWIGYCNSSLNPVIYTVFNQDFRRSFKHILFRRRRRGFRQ
T2 sequence (P19328 whole entry): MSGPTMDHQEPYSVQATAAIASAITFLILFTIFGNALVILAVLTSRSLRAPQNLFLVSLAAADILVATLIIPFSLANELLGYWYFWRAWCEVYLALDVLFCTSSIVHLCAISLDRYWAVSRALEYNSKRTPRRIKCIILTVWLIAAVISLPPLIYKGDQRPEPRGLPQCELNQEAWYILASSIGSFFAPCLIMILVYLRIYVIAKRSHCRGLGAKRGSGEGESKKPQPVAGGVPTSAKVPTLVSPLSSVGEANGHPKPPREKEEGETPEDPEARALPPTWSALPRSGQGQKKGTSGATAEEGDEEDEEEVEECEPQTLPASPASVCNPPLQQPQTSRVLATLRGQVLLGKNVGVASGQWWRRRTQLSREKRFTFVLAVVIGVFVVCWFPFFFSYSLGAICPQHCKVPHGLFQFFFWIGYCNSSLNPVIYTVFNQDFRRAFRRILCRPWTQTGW
T2 sequence (P22909 whole entry): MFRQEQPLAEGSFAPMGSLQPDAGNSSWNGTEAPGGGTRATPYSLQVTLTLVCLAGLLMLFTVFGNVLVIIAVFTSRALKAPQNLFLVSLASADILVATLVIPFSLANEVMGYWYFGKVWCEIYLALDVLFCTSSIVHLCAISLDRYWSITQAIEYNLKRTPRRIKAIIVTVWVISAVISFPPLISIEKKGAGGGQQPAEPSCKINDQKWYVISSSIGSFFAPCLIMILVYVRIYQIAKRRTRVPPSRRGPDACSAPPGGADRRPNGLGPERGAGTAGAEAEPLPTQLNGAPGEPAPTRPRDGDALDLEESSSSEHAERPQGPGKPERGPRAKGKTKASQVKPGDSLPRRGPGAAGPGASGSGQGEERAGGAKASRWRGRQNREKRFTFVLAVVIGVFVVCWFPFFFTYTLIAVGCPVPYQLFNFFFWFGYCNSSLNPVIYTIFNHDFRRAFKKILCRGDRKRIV

[3] = biological target: T3, Adrenergic receptor alpha-1 (Rattus norvegicus, UniProt P15823+P23944+P43140); assay: Binding affinity to alpha-1 adrenergic receptor determined by measurement of [3H]prazosin displacement from rat cortical membrane
T3 sequence (P15823 whole entry): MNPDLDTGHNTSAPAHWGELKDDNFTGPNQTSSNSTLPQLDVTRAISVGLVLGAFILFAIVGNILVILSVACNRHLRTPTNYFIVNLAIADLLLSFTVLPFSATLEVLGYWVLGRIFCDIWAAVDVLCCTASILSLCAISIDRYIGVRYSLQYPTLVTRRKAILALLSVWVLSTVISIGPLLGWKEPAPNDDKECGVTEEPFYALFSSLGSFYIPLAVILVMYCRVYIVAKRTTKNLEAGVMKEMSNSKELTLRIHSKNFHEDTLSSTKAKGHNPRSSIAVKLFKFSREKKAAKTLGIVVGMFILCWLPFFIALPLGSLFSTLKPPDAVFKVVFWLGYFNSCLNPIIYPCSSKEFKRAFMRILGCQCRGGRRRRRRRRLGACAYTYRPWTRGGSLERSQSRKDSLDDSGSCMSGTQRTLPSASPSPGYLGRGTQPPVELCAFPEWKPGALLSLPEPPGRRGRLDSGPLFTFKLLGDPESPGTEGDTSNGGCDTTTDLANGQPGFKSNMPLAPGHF
T3 sequence (P23944 whole entry): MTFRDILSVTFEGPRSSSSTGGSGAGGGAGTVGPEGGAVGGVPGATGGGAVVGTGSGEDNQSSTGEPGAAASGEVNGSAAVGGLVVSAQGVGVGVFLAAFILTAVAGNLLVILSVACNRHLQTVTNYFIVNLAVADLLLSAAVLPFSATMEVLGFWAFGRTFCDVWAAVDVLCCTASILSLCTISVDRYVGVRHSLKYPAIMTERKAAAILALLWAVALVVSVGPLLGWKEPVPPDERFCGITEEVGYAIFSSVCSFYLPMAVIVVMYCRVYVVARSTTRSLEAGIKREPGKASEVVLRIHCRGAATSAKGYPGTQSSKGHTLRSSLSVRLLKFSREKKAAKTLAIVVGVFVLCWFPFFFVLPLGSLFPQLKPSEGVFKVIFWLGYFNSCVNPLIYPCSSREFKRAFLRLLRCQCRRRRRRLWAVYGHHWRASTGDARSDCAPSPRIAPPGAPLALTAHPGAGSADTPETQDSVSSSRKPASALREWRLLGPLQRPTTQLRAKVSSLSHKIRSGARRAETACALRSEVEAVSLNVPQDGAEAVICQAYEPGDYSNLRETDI
T3 sequence (P43140 whole entry): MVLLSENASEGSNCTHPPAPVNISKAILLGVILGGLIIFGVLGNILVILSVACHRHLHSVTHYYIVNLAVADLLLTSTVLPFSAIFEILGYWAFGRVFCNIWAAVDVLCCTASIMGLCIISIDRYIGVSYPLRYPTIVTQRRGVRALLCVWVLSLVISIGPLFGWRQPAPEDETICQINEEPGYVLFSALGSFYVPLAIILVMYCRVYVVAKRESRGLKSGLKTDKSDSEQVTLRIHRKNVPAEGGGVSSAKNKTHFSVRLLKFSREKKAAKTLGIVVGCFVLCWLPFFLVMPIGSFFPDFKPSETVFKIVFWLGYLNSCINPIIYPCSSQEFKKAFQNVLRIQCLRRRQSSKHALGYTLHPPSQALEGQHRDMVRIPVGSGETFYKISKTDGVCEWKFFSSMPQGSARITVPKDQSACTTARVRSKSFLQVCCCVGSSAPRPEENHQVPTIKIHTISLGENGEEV
Procedure, shortened: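 Male Sprague-Dawley rat (150-200 g) cerebral cortex membranes, washed in 50 mM Tris-HCl/0.5 mM EDTA pH 7.4. 250 µg membrane protein incubated with 0.5 nM [3H]prazosin for 30 min at 25 °C in a 0.5 mL volume. Nonspecific binding defined by 10 µM phentolamine. IC50 estimated graphically; Ki calculated by Cheng-Prusoff.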

[4] = biological target: T1, Adrenergic receptor alpha-2 (Rattus norvegicus); remark: listed apart in the source

Row | SMILES | Kb (Cavia porcellus) [nM] | ID50 [1] [mg/kg] | Log Ki [2] | Log Ki [3] | ID50 [4] [mg/kg]
1 | CS(=O)(=O)N1CCC[C@@H]2CN3CCc4cc5c(cc4[C@@H]3C[C@@H]21)OCO5 | 1 | 0.76 | -9.18 | -5.14 | 0.06
2 | COc1ccc(S(=O)(=O)N2CCC[C@@H]3CN4CCc5ccccc5[C@@H]4C[C@@H]32)cc1 | 1.58 | > 3 | -9.34 | -5.31 | 0.18
